From ChEMBL document CHEMBL1147854, “Synthesis and biological properties of 4-(3H)-quinazolone derivatives” (2007) come the findings set out here.

Test [1] concerns Aspergillus niger. Briefly: Antifungal activity against Aspergillus niger at 20 ug/ml by agar plate method. It counts as functional. An outline of the steps: (§1)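 1 ml of test compound in DMSO (diluted to required level, filtered if turbid) mixed into 20–25 ml molten potato dextrose agar. After setting, plates were inoculated with fungal isolate and kept at 27 °C for seven days. Percent inhibition of fungal zone then recorded. Amphotericin control (7.5 mg/ml).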

A further test relates to MCF7. Briefly: Cytotoxicity against human MCF7 cells by MTT assay. It counts as functional, cell-based. An outline of the steps: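 MCF-7 cells were kept at 37 °C, 5% CO2 in MEM with 10% FBS, then moved for four days to phenol red-free DMEM with 10% charcoal-stripped serum before testing. Cells were seeded at 1 × 10^4/well and exposed to compounds for 24, 48 and 72 h. MTT was added for 5 h at 37 °C, followed by DMSO solubilisation. Doxorubicin standard.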

For test [2], the system named is Aspergillus flavus. The test is described as follows: Antifungal activity against Aspergillus flavus at 20 ug/ml by agar plate method. In kind it is functional. An outline of the steps: as §1
In test [3] the test system is Aspergillus flavus. The test is described as follows: Antifungal activity against Aspergillus flavus at 100 ug/ml by agar plate method. It counts as functional. The method, boiled down: as §1
Another test has as its system Klebsiella pneumoniae. The test is described as follows: Antibacterial activity against Klebsiella pneumoniae at 10 ug/ml after 24 hrs by disk diffusion method. It counts as functional. Conditions: read-out: IZ. An outline of the steps: (§2)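 Disk diffusion on filter-paper discs impregnated with DMSO solutions of test compound; filtered if turbid. Inhibition zones around dried discs measured after 24 h. Triplicate samples. Tetracycline control (20 mg/ml).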
For orientation: A growth-free zone around the sample is the usual read-out of agar diffusion tests.

The test system of test [4] is Aspergillus niger. The test is described as follows: Antifungal activity against Aspergillus niger at 100 ug/ml by agar plate method. It counts as functional. The method, boiled down:
as §1

In test [5] the test system is Aspergillus niger. Briefly: Antifungal activity against Aspergillus niger at 10 ug/ml by agar plate method. It counts as functional. An outline of the steps:
as §1

The test system of a further test is Pseudomonas aeruginosa. Briefly: Antibacterial activity against Pseudomonas aeruginosa at 10 ug/ml after 24 hrs by disk diffusion method. In kind it is functional. The note with it: read-out: IZ. An outline of the steps: as §2
Test [6] concerns Aspergillus flavus. The test is described as follows: Antifungal activity against Aspergillus flavus at 50 ug/ml by agar plate method. It counts as functional. The method, boiled down:
as §1

The subject of test [7] is Aspergillus flavus. Briefly: Antifungal activity against Aspergillus flavus at 10 ug/ml by agar plate method. In kind it is functional. An outline of the steps:
as §1

The next test deals with Staphylococcus aureus. The test is described as follows: Antibacterial activity against Staphylococcus aureus at 10 ug/ml after 24 hrs by disk diffusion method. The note with it: read-out: IZ. In kind it is functional. The method, boiled down:
as §2

The subject of test [8] is Aspergillus niger. Briefly: Antifungal activity against Aspergillus niger at 50 ug/ml by agar plate method. In kind it is functional. An outline of the steps:
as §1

Each structure is given as a SMILES string. Active and inactive are the calls of the source. No cut-off for these calls is given here.

Broadly, the inhibition is the percentage by which the read-out fell short of the control. Read a low inhibition as a weak effect. As to `O=c1c2ccccc2nc(-c2ccccc2)n1Nc1nc(-c2ccccc2)nc2ccccc12`, the inhibition at 20 µg/mL in the test on Aspergillus niger [1] turned out to be 40%; in the test on Aspergillus flavus [2], 83.3%. Moreover, in the test with MCF7, the outcome was inactive. The inhibition at 100 µg/mL in the test on Aspergillus flavus [3] was determined as 96.7%; with Aspergillus niger [4] it was 75%. In addition, the zone of inhibition at 10 µg/mL with Klebsiella pneumoniae was > 14 mm; in the test on Pseudomonas aeruginosa, 10 mm; in the test with Staphylococcus aureus, 6 mm. Besides, the inhibition at 10 µg/mL in the test on Aspergillus niger [5] was found to be 30%; with Aspergillus flavus [7], 76.7%. In addition, the inhibition at 50 µg/mL with Aspergillus flavus [6] came to 93.3%; in the test on Aspergillus niger [8], 60%.
Regarding `O=C1c2ccccc2C(=O)N1Cc1nc2ccccc2c(=O)n1Nc1nc(-c2ccccc2)nc2ccccc12`, the inhibition at 20 µg/mL was 70% in the test on Aspergillus niger [1] and 86.7% in the test on Aspergillus flavus [2]. For the same compound, the result in the test with MCF7 was inactive. The inhibition at 100 µg/mL was 96.7% with Aspergillus flavus [3] and 85% in the test with Aspergillus niger [4]. Besides, the zone of inhibition at 10 µg/mL in the test with Klebsiella pneumoniae was > 14 mm; in the test with Pseudomonas aeruginosa it was > 14 mm; in the test on Staphylococcus aureus, 6 mm. Further, the results for the inhibition at 10 µg/mL in the test with Aspergillus niger [5] and in the test on Aspergillus flavus [7] were 25% and 83.3%, respectively. The figures for the inhibition at 50 µg/mL in the test on Aspergillus flavus [6] and in the test on Aspergillus niger [8] were 86.7% and 75%, respectively.
As to `O=c1c2ccccc2nc(/C=C\c2ccccc2)n1Nc1nc(-c2ccccc2)nc2ccccc12`, the inhibition at 20 µg/mL stood at 70% with Aspergillus niger [1] and 80% in the test on Aspergillus flavus [2]. Also, the result with MCF7 was Active. In addition, the inhibition at 100 µg/mL came to 96.7% in the test with Aspergillus flavus [3] and 95% in the test on Aspergillus niger [4]. In addition, the figures for the zone of inhibition at 10 µg/mL with Klebsiella pneumoniae, in the test with Pseudomonas aeruginosa and in the test on Staphylococcus aureus were 6 mm, 10 mm and > 14 mm, respectively. Further, the inhibition at 10 µg/mL in the test with Aspergillus niger [5] amounted to 60%; with Aspergillus flavus [7], 53.3%. In addition, the inhibition at 50 µg/mL with Aspergillus flavus [6] came to 86.7%; in the test with Aspergillus niger [8], 90%.
For `O=C(NCc1nc2ccccc2c(=O)n1Nc1nc(-c2ccccc2)nc2ccccc12)c1ccccc1`, the values for the inhibition at 20 µg/mL in the test with Aspergillus niger [1] and with Aspergillus flavus [2] were 60% and 66.6%, respectively. The result with MCF7 was Active. The inhibition at 100 µg/mL in the test with Aspergillus flavus [3] was found to be 86.7%; in the test on Aspergillus niger [4] it was 90%. The zone of inhibition at 10 µg/mL in the test on Klebsiella pneumoniae, in the test on Pseudomonas aeruginosa and in the test on Staphylococcus aureus was 10 mm each time. Further, the figures for the inhibition at 10 µg/mL in the test on Aspergillus niger [5] and in the test with Aspergillus flavus [7] were 50% and 60%, respectively. The inhibition at 50 µg/mL in the test on Aspergillus flavus [6] turned out to be 76.7%; in the test with Aspergillus niger [8], 75%.
